Experimental data published in ChEMBL document CHEMBL2069297, “Inhibition of galactosyltransferases by a novel class of donor analogues” (J Med Chem, 2012).
Active and inactive are the calls of the source. The rule behind the calls is not given here.

Legend:
[1] = Binding affinity to Neisseria meningitidis alpha-1,4-GalT after 15 mins by competitive binding assay
Neisseria meningitidis [2] = experiment: Binding affinity to Neisseria meningitidis alpha-1,4-GalT after 10 mins by fluorescence quenching assay
Outline: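 Titration of the fluorescent donor analogue (200 nM final) with LgtC protein stock diluted 1/5 to 1/640 (eight dilutions) in A/B buffer (50 mM MOPS pH 7.0, 20 mM MnCl2, 1 mg/mL BSA). Emission read after 10 min at 37 °C (excitation 350 nm, emission 430 nm) and plotted against enzyme dilution. Run in triplicate.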

Neisseria meningitidis [3] = experiment: Binding affinity to Neisseria meningitidis alpha-1,4-GalT by fluorescence quenching assay in presence of unlabeled UDP-Gal and UDP
[4] = biological target: T1, Beta-1,4-galactosyltransferase 1 (Bos taurus) (UniProt P08037); experiment: Ratio of Km for the compound to Km for UDP-Gal in bovine beta-1,4-GalT
T1 sequence (whole entry): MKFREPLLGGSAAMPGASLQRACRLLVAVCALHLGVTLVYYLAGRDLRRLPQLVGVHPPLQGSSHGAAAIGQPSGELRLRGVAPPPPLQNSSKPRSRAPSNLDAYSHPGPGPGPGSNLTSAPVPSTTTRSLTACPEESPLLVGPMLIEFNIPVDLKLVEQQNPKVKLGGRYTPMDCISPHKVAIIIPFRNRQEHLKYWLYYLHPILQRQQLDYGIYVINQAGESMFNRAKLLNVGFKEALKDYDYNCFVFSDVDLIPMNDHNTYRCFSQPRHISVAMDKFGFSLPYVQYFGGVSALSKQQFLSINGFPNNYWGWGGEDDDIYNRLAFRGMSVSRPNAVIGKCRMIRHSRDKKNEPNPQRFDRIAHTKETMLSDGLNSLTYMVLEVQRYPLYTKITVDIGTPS

[5] = Drug uptake in human HL60 cell endoplasmic reticulum at 100 uM after 24 hrs by confocal fluorescence microscopy; type: ADME, cell-based; settings: hl-60, 24 h
Outline: (§1)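 HL-60 cells were grown in RPMI 1640 with 16.7% (v/v) heat-inactivated FCS, L-glutamine and PenStrep. They were seeded at 10^6 cells/mL onto a glass coverslip and kept 24 h at 37 °C, 5% CO2 with the sodium-salt analogue at 100 μM. The coverslip was washed with medium to remove extracellular fluorophore. The compound's intrinsic blue fluorescence (λem 434 nm) was imaged by confocal microscopy at 364 nm.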

[6] = Drug uptake in human HL60 cell golgi apparatus at 100 uM after 24 hrs by confocal fluorescence microscopy; type: ADME, cell-based; settings: hl-60, 24 h; outline: as §1
[7] = Inhibition of Neisseria meningitidis alpha-1,4-GalT after 15 mins by Dixon plot analysis
Outline: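 Radiochemical transfer assay with DTT-activated N. meningitidis LgtC (0.010 ng): UDP-Gal 0.57 μM plus UDP-[3H]-Gal, Lacβ-O(CH2)8CO2Me 2 mM, DTT 1.7 mM, inhibitor 0–12.5 μM, in A/B buffer pH 7. Incubated 15 min at 37 °C, stopped with water.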

[8] = biological target: N-acetyllactosaminide alpha-1,3-galactosyltransferase (Bos taurus, UniProt P14769); experiment: Inhibition of alpha-1,3-GalT in bovine after 15 mins by Dixon plot analysis
Chain of N-acetyllactosaminide alpha-1,3-galactosyltransferase (P14769 whole entry): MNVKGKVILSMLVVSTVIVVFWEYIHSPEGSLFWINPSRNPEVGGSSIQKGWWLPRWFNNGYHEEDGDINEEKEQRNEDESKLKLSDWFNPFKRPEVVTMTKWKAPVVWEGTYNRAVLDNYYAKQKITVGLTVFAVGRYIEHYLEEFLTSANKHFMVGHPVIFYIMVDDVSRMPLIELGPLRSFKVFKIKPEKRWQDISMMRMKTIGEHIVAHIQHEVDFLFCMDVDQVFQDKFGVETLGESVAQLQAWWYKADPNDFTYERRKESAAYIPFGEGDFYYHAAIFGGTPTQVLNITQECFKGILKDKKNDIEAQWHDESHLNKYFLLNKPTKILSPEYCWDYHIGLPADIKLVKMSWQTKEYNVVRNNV
Outline: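 Bovine α-1,3-GalT (1.3 μg) in A/B buffer pH 7 with UDP-Gal 76 μM plus UDP-[3H]-Gal, Lacβ-O(CH2)8CO2Me 500 μM, and inhibitor 0–62.5 μM. Incubated 15 min at 37 °C, stopped with water; radiolabeled galactose transfer measured.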

[9] = Inhibition of human GTB after 15 mins by Dixon plot analysis
Outline: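 Radiochemical assay on human GTB (0.049 ng): UDP-Gal 26 μM with UDP-[3H]-Gal, Fucα1,2Galβ-O(CH2)7CH3 acceptor 500 μM, inhibitor 0–62.5 μM, in A/B buffer pH 7. Incubated 15 min at 37 °C, then quenched with water.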

Row | SMILES | Ratio [4] | Ki [7] | Ki [8] | Ki [9] | further results
1 | O=c1ccn([C@@H]2O[C@H](COP(=O)(O)OP(=O)(O)O)[C@@H](O)[C@H]2O)c(=O)[nH]1 [URIDINE_DIPHOSPHATE] | – | – | – | – | IC50 [1]: 46 µM
2 | O=Cc1ccc(-c2cn([C@@H]3O[C@H](COP(=O)(O)OP(=O)(O)CC[C@H]4O[C@H](CO)[C@H](O)[C@H](O)[C@H]4O)[C@@H](O)[C@H]3O)c(=O)[nH]c2=O)s1 [listing 1 of 2 here] | – | – | – | – | Activity (Neisseria meningitidis [2]): Dose-dependent effect; Activity (Neisseria meningitidis [3]): inactive
3 | COc1ccc(-c2cn([C@@H]3O[C@H](COP(=O)(O)OP(=O)(O)O[C@H]4O[C@H](CO)[C@H](O)[C@H](O)[C@H]4O)[C@@H](O)[C@H]3O)c(=O)[nH]c2=O)cc1 | 3.3 | – | – | – | –
4 | O=Cc1ccc(-c2cn([C@@H]3O[C@H](COP(=O)([O-])OP(=O)([O-])O[C@H]4O[C@H](CO)[C@H](O)[C@H](O)[C@H]4O)[C@@H](O)[C@H]3O)c(=O)[nH]c2=O)s1.[Na+].[Na+] | – | – | – | – | Drug uptake [5]: Active; Drug uptake [6]: Active
5 | O=Cc1ccc(-c2cn([C@@H]3O[C@H](COP(=O)([O-])OP(=O)([O-])CC[C@H]4O[C@H](CO)[C@H](O)[C@H](O)[C@H]4O)[C@@H](O)[C@H]3O)c(=O)[nH]c2=O)s1.[Na+].[Na+] | – | – | – | – | Drug uptake [5]: Active; Drug uptake [6]: Active
6 | O=Cc1ccc(-c2cn([C@@H]3O[C@H](COP(=O)(O)OP(=O)(O)CC[C@H]4O[C@H](CO)[C@H](O)[C@H](O)[C@H]4O)[C@@H](O)[C@H]3O)c(=O)[nH]c2=O)s1 [listing 2 of 2 here] | – | 1700 nM | 18 µM | 3.8 µM | –

Second part, led by results:

Row | Ratio [4] | Ki [7] | Ki [8] | Ki [9] | SMILES | further results
7 | 2 | 1900 nM | 90 µM | 33 µM | O=c1[nH]c(=O)n([C@@H]2O[C@H](COP(=O)(O)OP(=O)(O)O[C@H]3O[C@H](CO)[C@H](O)[C@H](O)[C@H]3O)[C@@H](O)[C@H]2O)cc1-c1ccco1 | –
8 | 6 | 6000 nM | 76 µM | 48 µM | O=c1[nH]c(=O)n([C@@H]2O[C@H](COP(=O)(O)OP(=O)(O)O[C@H]3O[C@H](CO)[C@H](O)[C@H](O)[C@H]3O)[C@@H](O)[C@H]2O)cc1-c1ccccc1 | –
9 | 2 | – | – | – | O=Cc1ccc(-c2cn([C@@H]3O[C@H](COP(=O)(O)OP(=O)(O)O[C@H]4O[C@H](CO)[C@H](O)[C@H](O)[C@H]4O)[C@@H](O)[C@H]3O)c(=O)[nH]c2=O)s1 [listing 1 of 2 here] | –
10 | – | 450 nM | – | 2.4 µM | O=Cc1ccc(-c2cn([C@@H]3O[C@H](COP(=O)(O)OP(=O)(O)O[C@H]4O[C@H](CO)[C@H](O)[C@H](O)[C@H]4O)[C@@H](O)[C@H]3O)c(=O)[nH]c2=O)s1 [listing 2 of 2 here] | –
